Among the data in ChEMBL document CHEMBL3414471 (J Med Chem, 2015) are EC50, Emax and Activity values, retold here.

Activity calls are given as the source filed them. No cut-off for these calls is given here.

Holding throughout (type): functional, cell-based
For assay [1], the target named is T1, 5-hydroxytryptamine receptor 2B (Homo sapiens, UniProt P41595). Kind of assay: Agonist activity at human 5-HT2B receptor expressed in HEK293 cells assessed as calcium flux by FLIPR assay.
In assay [2] the target is T2, 5-hydroxytryptamine receptor 2C (Homo sapiens, UniProt P28335).
T2 sequence (P28335 whole entry): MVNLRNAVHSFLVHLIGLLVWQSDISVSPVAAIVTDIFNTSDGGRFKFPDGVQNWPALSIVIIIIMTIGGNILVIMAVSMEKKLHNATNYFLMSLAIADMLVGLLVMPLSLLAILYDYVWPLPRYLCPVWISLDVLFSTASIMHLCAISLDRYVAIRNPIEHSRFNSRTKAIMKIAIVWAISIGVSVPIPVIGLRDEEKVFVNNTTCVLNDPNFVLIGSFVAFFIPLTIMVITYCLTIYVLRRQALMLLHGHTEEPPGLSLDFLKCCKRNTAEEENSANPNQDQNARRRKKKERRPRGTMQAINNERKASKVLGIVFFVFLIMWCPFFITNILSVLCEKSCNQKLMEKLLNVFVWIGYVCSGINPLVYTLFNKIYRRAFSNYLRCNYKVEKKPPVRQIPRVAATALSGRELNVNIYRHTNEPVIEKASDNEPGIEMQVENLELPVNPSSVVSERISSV
Kind of assay: Agonist activity at human 5-HT2C receptor expressed in HEK293 cells assessed as calcium flux by FLIPR assay. For orientation: Calcium assays in cells follow changes in intracellular calcium, usually with a dye or a luminescent sensor.

The target in assay [3] is T3, 5-hydroxytryptamine receptor 2A (Homo sapiens, UniProt P28223). Kind of assay: Agonist activity at human 5-HT2A receptor expressed in HEK293 cells assessed as calcium flux by FLIPR assay relative to 5-HT. A digest of the protocol: (§1)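 Flp-In-293 cells stably expressing human 5-HT2A, 5-HT2B or 5-HT2C-INI; grown 24–48 h in DMEM/10% dialyzed FBS, plated on poly-L-Lys at 12000 cells/well in 1% dialyzed FBS for 24 h. Loaded 1 h at 37 °C with calcium dye in HBSS, 20 mM Hepes pH 7.40, 2.5 mM probenecid.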

Assay [4] concerns the target T1, 5-hydroxytryptamine receptor 2B. Kind of assay: Agonist activity at human 5-HT2B receptor expressed in HEK293 cells assessed as calcium flux by FLIPR assay relative to 5-HT. Summed up: as §1
In assay [5] the target is T4, 5-hydroxytryptamine receptor 2C (Homo sapiens) (UniProt P28335).
T4 sequence (whole entry): T2 sequence (P28335 whole entry)
Kind of assay: Agonist activity at human 5-HT2C receptor expressed in HEK293 cells assessed as calcium flux by FLIPR assay relative to 5-HT. Summed up:
as §1

Assay [6] deals with T3, 5-hydroxytryptamine receptor 2A. In words: Agonist activity at human 5-HT2A receptor expressed in HEK293 cells assessed as calcium flux by FLIPR assay.
Assay [7] shares this target. In words: Agonist activity at human 5-HT2A receptor expressed in HEK293 cells assessed as calcium flux at 10 uM by FLIPR assay. A digest of the protocol: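 Flp-In-293 cells stably expressing human 5-HT2A, 5-HT2B or 5-HT2C-INI, grown in DMEM with 10% dialyzed FBS, then plated for 24 h in 1% dialyzed FBS. Cells were loaded 1 h at 37 °C with calcium dye in Hepes-buffered HBSS, pH 7.40, containing 2.5 mM probenecid. FLIPR read 10 s baseline, then 120 s after drug addition.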

What is called EC50 is the concentration needed to bring the measured effect to its halfway point. One may read the Emax as the size of the effect at its maximum, as opposed to the concentration needed.

T1 sequence (P41595 whole entry): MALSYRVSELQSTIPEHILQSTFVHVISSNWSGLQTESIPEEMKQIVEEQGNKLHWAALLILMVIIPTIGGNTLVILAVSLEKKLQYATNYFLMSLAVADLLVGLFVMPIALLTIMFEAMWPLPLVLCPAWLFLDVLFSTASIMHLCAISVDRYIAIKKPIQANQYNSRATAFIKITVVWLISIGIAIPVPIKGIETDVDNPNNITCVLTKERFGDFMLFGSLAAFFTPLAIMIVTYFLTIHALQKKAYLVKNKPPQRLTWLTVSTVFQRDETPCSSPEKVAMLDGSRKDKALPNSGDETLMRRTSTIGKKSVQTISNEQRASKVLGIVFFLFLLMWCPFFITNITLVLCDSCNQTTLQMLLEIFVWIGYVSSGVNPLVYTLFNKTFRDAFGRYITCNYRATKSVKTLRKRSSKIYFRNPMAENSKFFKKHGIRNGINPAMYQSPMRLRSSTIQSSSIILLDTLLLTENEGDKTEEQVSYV
T3 sequence (P28223 whole entry): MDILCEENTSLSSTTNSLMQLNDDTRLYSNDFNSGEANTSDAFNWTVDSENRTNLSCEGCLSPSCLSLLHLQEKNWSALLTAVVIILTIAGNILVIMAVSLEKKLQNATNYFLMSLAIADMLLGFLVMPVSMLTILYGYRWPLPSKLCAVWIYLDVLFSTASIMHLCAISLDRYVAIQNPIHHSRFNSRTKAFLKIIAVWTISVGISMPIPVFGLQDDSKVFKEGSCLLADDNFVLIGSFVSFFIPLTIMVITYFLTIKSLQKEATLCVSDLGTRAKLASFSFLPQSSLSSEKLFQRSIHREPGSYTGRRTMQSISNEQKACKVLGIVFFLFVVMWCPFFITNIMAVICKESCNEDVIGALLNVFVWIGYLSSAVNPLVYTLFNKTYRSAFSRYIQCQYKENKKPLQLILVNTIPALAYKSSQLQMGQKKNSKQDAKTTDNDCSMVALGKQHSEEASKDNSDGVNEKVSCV

Regarding `C=C(C)COc1ccc(Cl)cc1[C@H]1C[C@@H]1CN`, the EC50 in assay [1] is 422 nM; in assay [2] it was 212 nM; in assay [6], 903 nM. Besides, the values for the maximal response (Emax) in assay [3], in assay [4] and in assay [5] were 26%, 32% and 90%, respectively.

On to `COCCOc1ccc(Cl)cc1[C@@H]1C[C@H]1CN`, for which the figures for the half-maximal effective concentration (EC50) in assay [1] and in assay [2] were 5300 nM and 667 nM, respectively. Besides, in assay [7], the outcome was inactive. The Emax in assay [4] was 32%; in assay [5] it was 45%.

Consider `CC(C)Oc1ccc(Cl)cc1[C@@H]1C[C@H]1CN`, for which the EC50 in assay [1] turned out to be 5660 nM; in assay [2], 2480 nM.

As to `NC[C@@H]1C[C@H]1c1cc(Cl)ccc1OCCCF`, the concentration giving a half-maximal response (EC50) came out at 6170 nM in assay [1] and 1260 nM in assay [2]. For the same compound, in assay [7], the outcome was inactive. Further, the Emax was 22% in assay [4] and 24% in assay [5].

Take `C=CCOc1ccc(Cl)cc1[C@@H]1C[C@H]1CN`: the EC50 was 4300 nM in assay [1] and 737 nM in assay [2]. Also, the result in assay [7] was inactive. In addition, the values for the maximal effect (Emax) in assay [4] and in assay [5] were 28% and 42%, respectively.

Consider `NC[C@H]1C[C@@H]1c1cc(Cl)ccc1OCCCF`, for which the figures for the EC50 in assay [1] and in assay [2] were 4910 nM and 206 nM, respectively. Moreover, the result in assay [7] was inactive. The Emax in assay [4] was determined as 22%; in assay [5], 60%.

`C#CCOc1ccc(Cl)cc1[C@@H]1C[C@H]1CN`: the 50% effective concentration (EC50) in assay [1] turned out to be 4410 nM; in assay [2], 365 nM. Also, the result in assay [7] was inactive. Moreover, the maximum response (Emax) in assay [4] was 30%; in assay [5], 71%.

On to `NC[C@@H]1C[C@H]1c1cc(Cl)ccc1OCC1CC1`, for which the results for the EC50 in assay [1] and in assay [2] were 3030 nM and 1080 nM, respectively. Also, the outcome in assay [7] was inactive. Also, the values for the Emax in assay [4] and in assay [5] were 32% and 51%, respectively.

Regarding `CCOc1ccc(Cl)cc1[C@H]1C[C@@H]1CN`, the half-maximal effective concentration (EC50) in assay [1] was determined as 86 nM; in assay [2] it was 13 nM; in assay [6], 1210 nM. Further, the Emax in assay [3] is 49%; in assay [4] it was 45%; in assay [5], 91%.

As to `CCOc1ccc(Cl)cc1[C@@H]1C[C@H]1CN`, the concentration for a half-maximal effect (EC50) was found to be 2310 nM in assay [1] and 646 nM in assay [2]. The outcome in assay [7] was inactive. Besides, the results for the Emax in assay [4] and in assay [5] were 26% and 72%, respectively.

Take `NC[C@H]1C[C@@H]1c1cc(Cl)ccc1OCC1CC1`: the concentration giving a half-maximal response (EC50) is 5010 nM in assay [1] and 251 nM in assay [2]. Further, in assay [7], the result was inactive. In addition, the Emax in assay [4] was 20%; in assay [5], 75%.

Consider `NC[C@@H]1C[C@H]1c1cc(Cl)ccc1OCCF`, for which the EC50 in assay [1] stood at 4520 nM; in assay [2], 1130 nM. The outcome in assay [7] was inactive. Besides, the maximum response (Emax) in assay [4] was 31%; in assay [5] it was 59%.

Turning to `CC(C)Oc1ccc(Cl)cc1[C@H]1C[C@@H]1CN`, the half-maximal effective concentration (EC50) in assay [1] came to 997 nM; in assay [2], 91 nM; in assay [6], 4000 nM.

As to `NC[C@@H]1C[C@H]1c1cc(Cl)ccc1OCC(F)F`, the 50% effective concentration (EC50) in assay [1] stood at 1480 nM; in assay [2] it was 914 nM; in assay [6] it was 1300 nM. Besides, the Emax in assay [3] turned out to be 43%; in assay [4] it was 30%; in assay [5], 64%.

On to `C[C@H]1CNCCc2ccc(Cl)cc21`, for which the Emax in assay [3] turned out to be 68%.

With `CCCOc1ccc(Cl)cc1[C@@H]1C[C@H]1CN`, the EC50 in assay [1] turned out to be 3000 nM; in assay [2], 1230 nM. Also, the result in assay [7] was inactive. Moreover, the Emax in assay [4] was 21%; in assay [5], 31%.

On to `CCCOc1ccc(F)cc1[C@@H]1C[C@H]1CN`, for which the 50% effective concentration (EC50) in assay [1] worked out at 735 nM; in assay [2] it was 296 nM. Besides, in assay [7], the outcome was inactive. Also, the Emax amounted to 11% in assay [4] and 80% in assay [5].
